Data published in the array DNA melting data of Ke et al. (doi:10.1101/2024.01.08.574731).

Columns and labels:
[1] = melting temperature; fluorescence melt of hairpins on a sequencing array, two-state fit, raised by 9.35 °C to match UV melts; conditions: sodium 0.088 M
In short: (§1)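 Hairpins were imaged by Cy3 fluorescence on a sequenced MiSeq flow cell with annealed Cy3 and quencher oligos, in 50 mM Na-HEPES pH 8.0, 25 mM NaCl, in 2.5 °C steps up to 60 °C. Bootstrapped two-state fits of normalised signals gave melting temperature and folding enthalpy. Four replicates were combined by inverse variance, and fitted temperatures were raised by 9.35 °C to match UV melts.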

[2] = folding enthalpy; higher = less favourable; fluorescence melt of hairpins on a sequencing array, two-state fit; conditions: sodium 0.088 M
In short: as §1

Sequence	Tm [1]	folding enthalpy [2]
GCGAACGAAAGTTACCGC ((((((....)))..)))	37.7 °C	-22.1 kcal/mol
GCGAACGAAAGTTCACGC ((((((....)))..)))	48.9 °C	-22.9 kcal/mol
GCGAACGAAAGTTCTCGC ((((((....)))..)))	45.6 °C	-18.8 kcal/mol
GCGAACGAAAGTTGCCGC ((((((....)))..)))	42.4 °C	-16.6 kcal/mol
GCGAACGAAAGTTGCGC ((((((....))).)))	53.9 °C	-36.9 kcal/mol
GCGAACGAAAGTTTACGC ((((((....)))..)))	43 °C	-21.2 kcal/mol
GCGAACGAAAGTTTTCGC ((((((....)))..)))	44.1 °C	-26.6 kcal/mol
GCGAACGCGAAAGCGCGC (((..(((....))))))	60.1 °C	-14.7 kcal/mol
GCGAACGGAAACATTCGC (((((.(....).)))))	48.2 °C	-32.7 kcal/mol
GCGAACGGAAACGCTCGC ((((.((....)).))))	55.7 °C	-41.5 kcal/mol
GCGAACGTCGC ((((...))))	45.8 °C	-18.8 kcal/mol
GCGAAGCATCGC ((((....))))	59.5 °C	-8.14 kcal/mol
GCGAAGCGAAAGCAACGC (((..((....))..)))	48.4 °C	-11 kcal/mol
GCGAAGCGAAAGCAGCGC (((..((....))..)))	57.7 °C	-16.6 kcal/mol
GCGAAGCGAAAGCTAAGC ((..(((....)))..))	54.4 °C	-16.5 kcal/mol
GCGAAGCGAAAGCTCCGC (((.(((....))).)))	50.9 °C	-36.7 kcal/mol
GCGAAGGGAAACCCTCGC ((((.((....)).))))	53.4 °C	-42.3 kcal/mol
GCGAAGGGAAACTTTCGC (((((.(....).)))))	51 °C	-30.2 kcal/mol
GCGAAGGTCGC ((((...))))	49.9 °C	-15.3 kcal/mol
GCGAATCCTCGC ((((....))))	46.3 °C	-24.5 kcal/mol
GCGAATCGAAAGATGCGC (((.(((....))).)))	60.6 °C	-42.4 kcal/mol
GCGAATTATCGC ((((....))))	47.8 °C	-21.3 kcal/mol
GCGAATTGTCGC ((((....))))	46 °C	-17 kcal/mol
GCGACACGAAAGTGCGC (((.(((....))))))	63.9 °C	-22.7 kcal/mol

Sequence	Tm [1]	folding enthalpy [2]
GCGACACTCGC ((((...))))	53.1 °C	-18.2 kcal/mol
GCGACAGCTCGC ((((....))))	67 °C	-9.44 kcal/mol
GCGACAGTTCGC ((((....))))	47.7 °C	-17.4 kcal/mol
GCGACATTTCGC ((((....))))	48.8 °C	-22 kcal/mol
GCGACCAATCGC ((((....))))	44 °C	-23.6 kcal/mol
GCGACCAGTCGC ((((....))))	57.3 °C	-32.7 kcal/mol
GCGACCGAAAGGTAGCGC ((((((....)))..)))	68.5 °C	-31.7 kcal/mol
GCGACCGAAAGGTATCGC ((((((....)))..)))	50.5 °C	-27.7 kcal/mol
GCGACCGAAAGGTGCGC ((((((....))).)))	67.1 °C	-28.9 kcal/mol
GCGACCGGAAACAGCCGC (((.(.(....).).)))	32.5 °C	-21.1 kcal/mol
GCGACCGGAAACGGTTGC ((.((((....)))).))	64.6 °C	-41.1 kcal/mol
GCGACCTCTCGC ((((....))))	46.9 °C	-18.6 kcal/mol
GCGACGAGTCGC ((((....))))	60.6 °C	-36.6 kcal/mol
GCGACGATTCGC ((((....))))	44.6 °C	-15.9 kcal/mol
GCGACGCGAAAGCCACGC (((..((....))..)))	48.7 °C	-17.7 kcal/mol
GCGACGCGAAAGCCTTGC ((.(.((....)).).))	35.9 °C	-12 kcal/mol
GCGACGCGAAAGCGCTGC ((..(((....)))..))	57.1 °C	-17.5 kcal/mol
GCGACGCGAAAGCTACGC (((..((....))..)))	52.5 °C	-18.6 kcal/mol
GCGACGGGAAACCGTTGC ((.((((....)))).))	61 °C	-40 kcal/mol
GCGACGTCTCGC ((((....))))	54.2 °C	-13.3 kcal/mol
GCGACTCCTCGC ((((....))))	48.6 °C	-23.9 kcal/mol
GCGACTCGTCGC ((((....))))	68.3 °C	-33.6 kcal/mol
GCGACTGGAAACGGTTGC ((.((.(....).)).))	43.9 °C	-32.1 kcal/mol
GCGACTGTCGC ((((...))))	48 °C	-33 kcal/mol
